# Measured values gathered from unrelated publications.
Compound,tested on,assay,test system,conditions,endpoint,value
Cn1nccc1[C@]1(CNC(=O)c2ccc(F)c(F)c2-c2ccc(C(F)(F)F)cc2)NC(=O)NC1=O,,,"male C57BL/6 mouse, plasma","oral, 1 mg/kg",bioavailability,132%
COc1cc(Cl)cc2c(=O)n3c(nc12)[C@@H]1CCCN(C)[C@@H]1CC3 (racemic),SH-SY5Y,"cell growth or viability, ATP luminescence",,72 h,CC50,> 20 µM
CN1CCN(S(=O)(=O)c2cc([N+](=O)[O-])ccc2N(CCOS(C)(=O)=O)CCOS(C)(=O)=O)CC1,,,"female SCID mouse, plasma","intraperitoneal, 5 mg/kg",AUC(0-inf),0.5 µM·h
C[C@]12CC[C@H]3[C@@H](CCC4=CC(=O)CC[C@@]43C)[C@@H]1CC[C@@H]2O,,metabolic stability,"Sprague-Dawley rat, hepatocytes",1 µM,half-life,2.92 min
C[C@]12CC[C@H]3[C@@H](CC=C4CC(O)CC[C@@]43CO)[C@@H]1CCC2O (stereo partly shown),,metabolic stability,"rat, liver microsomes",,half-life,19.9 min
COCC1=N[C@@]2(O)[C@H](C(=O)N(C)OC)[C@@H](c3ccccc3)[C@]3(c4ccc(OC)cc4)Oc4cc(OC)cc(OC)c4[C@]23N1,,metabolic stability,"male Sprague-Dawley rat, liver microsomes","1 µM, pH 7.4",half-life,74.7 min
CN1CC[C@H]2c3nc4ccc(Cl)cc4c(=O)n3CC[C@H]21 (racemic),SH-SY5Y,"cell growth or viability, ATP luminescence",,,CC50,> 20 µM
NCCNC(=O)O[C@H]1CCC[C@@]2(C1)OOC1(O2)C2CC3CC(C2)CC1C3 (stereo partly shown),,,"male CD-1 mouse, plasma","intravenous, 3 mg/kg",AUC(0-inf),757 ng·h/mL
C=CS(=O)(=O)c1ccc(Nc2nc(OCC3CCCCC3)c3nc[nH]c3n2)cc1,,,"male BALB/c mouse, plasma","intraperitoneal, 20 mg/kg, single dose",AUC(0-t),137 ng·h/mL
CNC(=O)c1ccc(-c2cnn3ccc(C(=O)N(C)c4ccc(Cl)c(C(=O)O)c4)cc23)cc1,,,"female C57BL/6 mouse, plasma","oral, 10 mg/kg/day",AUC,34 ng·h/mL
CONC(=O)[C@H]1[C@@H](O)[C@@]2(O)c3c(OC)cc(OC)cc3O[C@@]2(c2ccc(OC)cc2)[C@@H]1c1ccccc1,,metabolic stability,"rat, liver microsomes",,half-life,58.3 min
CC(C)C[C@H](NC(=O)[C@H](Cc1ccccc1)NC(=O)[C@H](Cc1ccccc1)NC(=O)Cc1ccc(-c2ccccc2)cc1)C(=O)N[C@@H](CCCCN)C(=O)N[C@@H](CCCNC(=N)N)C(=O)N[C@H](C(=O)N[C@@H](Cc1c[nH]c2ccccc12)C(=O)N[C@@H](CCCCN)C(=O)N[C@@H](CCCNC(=N)N)C(=O)O)C(C)C,,metabolic stability,"rat, liver microsomes",1 µM,half-life,5.12 min
CNC(=O)c1ccc(-c2cnn3ccc(C(=O)N(C)c4ccc(Cl)c(C(=O)OC)c4)cc23)cc1,,,"female C57BL/6 mouse, plasma","oral, 10 mg/kg/day",AUC,9.1 ng·h/mL
